# Sampled rows, rich in hits. Any-hit rate of the full collection: about 2.7%.
# TCR CD3 inh = inhibitors of human TCR-CD3 interaction; inhibition, % at 9.4 µM; AID 651800; TAMRA-labeled TCR probe fluorescence, biochemical; 0.37% of 360,000 active; in the data active means inhibition above about 19%;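 further: recombinant mutant TCR 2C K166C tagged with TAMRA read by polarization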
# PRMT1 FP inh = inhibitors of human PRMT1; recombinant PRMT1, activity-based probe fluorescence polarization; inhibition, % at 2.79 µM; 1.3% of 370,000 active; AID 652257;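 active means inhibition above about 21% made by adding two undisclosed values, limit read from the data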
# ABHD4 inh = ABHD4 (mouse) inhibition, primary FP screen; Q8VD66; purified mABHD4, FP-Rh probe fluorescence polarization; inhibition, % at 8.92 µM; 0.54% of 370,000 active; AID 720543;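 active means inhibition exceeding the mean over every tested compound plus 3 SD, cut at about 30% in these data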
#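 system = mouse ABHD4 enzyme, wild type | medium = HEPES pH 7.0, NaCl, Pluronic buffer | also added = FP-Rh probe | incubation = Enzyme–compound pre-incubation 45 min, then probe 60 min, both 25 °C | technique = fluorescence polarization, excitation 525 nm, emission 598 nm, BODIPY TMR filters | controls = S159A mutant high control, sample median low control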
# HTRA1 inhibitor = HTRA1 (human) protease inhibition; 0.5% of 340,000 active; recombinant HTRA1, FP-rhodamine activity-based probe, fluorescence polarization; inhibition, % at 5.96 µM; Q92743; in the data active means inhibition above about 36%
# Target sequence (Q92743 whole entry, looked up): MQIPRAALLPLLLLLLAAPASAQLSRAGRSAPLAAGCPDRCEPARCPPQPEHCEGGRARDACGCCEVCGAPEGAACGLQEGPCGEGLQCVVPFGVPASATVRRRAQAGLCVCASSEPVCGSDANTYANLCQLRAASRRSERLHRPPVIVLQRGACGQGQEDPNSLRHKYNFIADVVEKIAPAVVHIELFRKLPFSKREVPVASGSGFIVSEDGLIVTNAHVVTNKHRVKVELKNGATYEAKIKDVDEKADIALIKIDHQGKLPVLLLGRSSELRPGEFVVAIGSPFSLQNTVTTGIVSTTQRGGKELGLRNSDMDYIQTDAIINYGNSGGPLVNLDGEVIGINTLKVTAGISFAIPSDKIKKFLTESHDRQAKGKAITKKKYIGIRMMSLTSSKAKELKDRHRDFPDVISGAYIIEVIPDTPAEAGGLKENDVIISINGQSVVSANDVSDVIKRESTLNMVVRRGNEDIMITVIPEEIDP
# SIAE primary = inhibitors of human sialic acid acetylesterase SIAE. Q9HAT2. SIAE FP-Rh probe binding, fluorescence polarization. inhibition, % at 9.66 µM. 0.69% of 370,000 active;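 active means inhibition above a cutoff: mean of compounds within the control limits plus 3 SD of those, cut at about 17% in these data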
# PRMT1 inh conf = PRMT1 (human) inhibition, FP confirmation. shares compounds with PRMT1 FP inh. recombinant His-PRMT1, activity-based probe fluorescence polarization. inhibition, % at 2.79 µM. 42% of 3,300 active. AID 687036;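 active means mean inhibition across replicates above the hit cutoff derived for the earlier primary screen, cut at about 22% in these data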
# A number is an active result; - = inactive; . = no result given; ! = not active in a repeat.
SMILES,TCR CD3 inh,PRMT1 FP inh,ABHD4 inh,HTRA1 inhibitor,SIAE primary,PRMT1 inh conf
CCCCCCCCN1C(=O)[C@@H](CC(=O)NCc2cccc(C(F)(F)F)c2)C[C@@]2(C(=O)OC)C1=C[C@H](COCc1ccccc1)O[C@@H]2C,.,-,-,.,-,.
NC(=Nc1ccc(Br)cc1)c1ccccc1,-,-,-,-,-,.
Cc1ccc(-c2cccc(NC(=O)C3C4C=CC(C4)C3C(=O)O)c2)o1 (stereo not given),-,54,-,-,-,-
CCOC(=O)c1ccc(N2C(=O)c3cccc4c(C(=O)O)ccc(c34)C2=O)cc1,-,-,-,-,-,.
COc1ccc(C2=CSC3=C(C(=O)c4cccc(S(=O)(=O)N(C)C)c4)CCN23)cc1,-,28,-,-,-,27
COc1ccccc1NC(=O)CSC1=NCCN1,-,31,-,-,-,-
Cc1ccc(CN(CC2CCCO2)C(=O)CN2C(=O)C(C(C)C)Oc3ccccc32)o1 (stereo not given),-,32,-,-,-,-
NC(=S)N/N=C/c1ccccc1[N+](=O)[O-],-,-,-,-,-,.
Cc1ccc(-c2cc(C(=O)O)c3cc(Br)ccc3n2)o1,-,77,-,-,-,81
O=C(CSCc1ccco1)c1cccs1,-,25,-,-,-,70
CC(=O)Nc1ccc(SC(C)C(=O)NC(N)=O)cc1 (stereo not given),-,38.8,-,-,-,31.5
CC(C)CCNC(=O)C1(C)CCN1Cc1ccc2ccccc2c1 (stereo not given),-,-,-,.,-,.
COc1cc(N)c(Cl)cc1C(=O)OCC(=O)NCC1CCCCC1,-,33.9,-,-,-,-
CCn1c(C)c(CS(=O)(=O)c2ccccc2)[nH]c1=O,-,69,-,-,-,73
O=C(NCc1ccco1)c1cccs1,-,-,-,-,-,.
CCSc1nc2sc3c(c2c(=O)[nH]1)CCc1ccccc1-3,-,-,-,-,-,.
Cc1cccc(C)c1NC(=O)CN(C)C(=O)COc1cccc2c1OC(C)(C)C2,-,-,-,-,-,.
Cc1cccc2nc(CSCc3ccco3)cn12,-,27,-,-,-,-
O=C(OCN1C(=O)c2ccccc2C1=O)c1cccc(OC(F)F)c1,-,-,-,-,-,.
C=CCN1C(=O)/C(=c2\sc3nc(=O)c(Cc4ccccc4Cl)nn3c2=O)c2ccccc21,-,27,-,-,-,-
CCSc1nc(-c2ccco2)ccc1C#N,-,31,-,-,-,-
CC(=O)N1c2ccccc2Sc2ccccc21,-,-,-,-,-,.
CC(NC(=O)c1c(N)[nH]c(C(=O)c2ccc(Cl)cc2)c1-c1ccc(Br)cc1)c1cccc2ccccc12 (stereo not given),-,-,-,.,-,.
Cc1sc(C(C2C(=O)CC(C)(C)CC2=O)C2C(=O)CC(C)(C)CC2=O)cc1[N+](=O)[O-],-,26,-,-,-,45
O=C(O)CCc1ccc(-c2cccs2)n1-c1ccc(C(=O)O)cc1,-,37.3,-,-,-,-
SMILES,TCR CD3 inh,PRMT1 FP inh,ABHD4 inh,HTRA1 inhibitor,SIAE primary,PRMT1 inh conf
CN(C(=O)c1ccc(S(=O)(=O)N2CCCC2)cc1)C1CCCCC1,-,-,-,-,-,.
O=C(/C=C/[C@H]1O[C@@H](n2ccc(=O)[nH]c2=O)[C@H](O)[C@@H]1O)NCC1CCCO1 (stereo not given in full),-,-,-,.,-,.
Cc1ccnc(N=O)c1,-,45,-,-,-,55
COC(=O)[C@]12C[C@H](CC(=O)N3CCSCC3)C(=O)N(Cc3ccccc3)C1=C[C@H](C(C)C)O[C@@H]2C1CC1,-,-,-,.,-,.
Cc1nnc(NC(=O)CCSCCC(=O)Nc2nnc(C)s2)s1,-,29,-,-,-,30
COc1ccc(C(=O)COc2ccccc2C(=O)Nc2ccccc2)cc1,-,-,-,-,-,.
O=C(CSc1nc2cc(S(=O)(=O)N3CCOCC3)ccc2o1)Nc1c(F)cccc1F,-,54,-,-,-,47
CCn1c2ccccc2c2cc(NC(=O)COC(=O)c3ccc(F)cc3F)ccc21,.,-,-,.,-,.
Cc1ccc(-c2cc(C(=O)Nc3cccc(S(=O)(=O)N(C)C)c3)c3ccccc3n2)o1,-,50,-,-,-,56
CNC(=O)C1C(=S)NC(N)=C(C#N)C1c1ccccc1 (stereo not given),-,61,-,-,-,-
COc1ccc(N=Nc2nc3cc(Br)c(Br)cc3n2C)c(OC)c1,-,69.1,-,-,-,49.1
CCNS(=O)(=O)c1ccc2c(c1)NCC2,-,-,-,-,-,.
COC(=O)CN(C#N)c1nc(NC(C)C)nc(OC)n1,-,-,-,-,-,.
COc1ccc(NC(=S)Nc2ccccc2)cc1,-,-,-,-,-,.
O=C(NC1CCN(Cc2ccccc2)CC1)c1cccc(S(=O)(=O)Nc2ccc(SC(F)F)cc2)c1,-,41,-,-,-,58
O=C(CSc1nnc(-c2cccnc2)n1Cc1ccco1)N1c2ccccc2Sc2ccccc21,-,40,-,-,-,-
O=c1c2ccccc2ncn1-c1ccc(Cl)cc1,-,-,-,-,-,.
C=CCn1c(SCC(=O)Nc2ccccc2OCC)nnc1-c1ccc(C(C)(C)C)cc1,.,-,-,.,-,.
Cc1[nH]c2ccccc2c1CC(=O)Nc1ccc(Nc2cccnc2)c(-c2ccc(C(C)(C)C)cc2)c1,-,-,-,.,-,.
N#C/C(=C\c1ccccc1[N+](=O)[O-])C(=O)NC1CCCCC1,-,32,-,-,-,-
COc1ccc(/C=C2/CCC(CN3CCOCC3)C2=O)cc1 (stereo not given),-,53,-,-,-,61
CCOc1cc(OCC)cc(C(=O)NCCN2CCC(n3c(=O)[nH]c4ccccc43)CC2)c1,-,-,-,.,-,.
Cc1cccc(NC(=S)N/N=C/c2cccc(O)c2)c1C,-,-,-,-,-,.
O=c1c2ccc(F)cc2sn1-c1ccccc1,-,80.2,-,-,-,94.3
O=C(/C=C/c1ccco1)NCc1ccc(F)cc1,-,38,-,-,-,-
SMILES,TCR CD3 inh,PRMT1 FP inh,ABHD4 inh,HTRA1 inhibitor,SIAE primary,PRMT1 inh conf
O=c1c2ccccc2c2ccccc2c(=O)n1Nc1ccccc1,-,-,-,-,-,.
O=C(CSc1ccc(-c2ccco2)nn1)NCc1ccccc1,-,41,-,-,-,-
CSCCC(NC(=O)c1ccccc1Cl)C(=O)N(C)Cc1cccs1 (stereo not given),-,-,-,-,-,.
CC[N+]1(C)CCC(O)(c2ccc(OC)cc2)C(C(=O)c2ccc(OC)cc2)C1 (stereo not given),-,26,-,-,-,-
Cc1ccc(CSc2ccc(-c3ccco3)nn2)cc1,-,33,-,-,-,-
CC(=Nc1ccccc1)c1sc2ccccc2c1O,-,33,-,-,-,32
